STAT3 blocker: inhibitors of IL-6 induced STAT3 signaling. U3A cells, IL-6 STAT3-luciferase reporter, luminescence; host cell line lacks STAT1. inhibition, % at 5.5 µM. 0.89% of 190,000 active. AID 862;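 active = inhibition above the mean inhibition across all screened compounds plus 3 SD, cut at about 44% in these data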;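 also: 0% = DMSO only wells and 100% = 100 µM nifuroxazide control wells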
NF-kB neuron act: raises NF-kB expression in human neuronal cells; 1.6% of 190,000 active; fold change at 12.5 µM; AID 1239; NF-kB reporter expression; active compounds read high; in the data active = fold change above about 3.3
STAT1 inh: inhibitors of IFN-gamma induced STAT1 signaling; NIH 3T3 STAT1-luciferase reporter, luminescence; 0.35% of 200,000 active; AID 920; inhibition, % at 5.5 µM;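 active = inhibition above a set limit, the mean inhibition across all tested compounds plus 3 SD, cut at about 34% in these data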;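 also: 0% = IFN-gamma with DMSO and 100% = IFN-gamma with 300 µM nifuroxazide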
STAT3 activator: activators of IL-6 induced STAT3 signaling; AID 871; activation (% of control), % at 5.6 µM; 0.91% of 190,000 active; U3A cells, IL-6 STAT3-luciferase reporter, luminescence; 100% = signal with IL-6 EC80 alone;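 active = activation above the screen-wide mean of compound activation plus 3 SD, cut at about 130% in these data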;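 also: 0% = background luminescence of wells with medium and substrate only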
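Test system: human U3A cells carrying STAT3-luciferase construct; control set: IL-6-only wells as 100% reference; timing: compound pre-incubation 1 h before IL-6, then 6 h stimulation at 37 °C; also added: IL-6 stimulus at 33 ng/mL final; evaluation: % activation versus median of IL-6-stimulated wells; detection: reporter luminescence signal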
STAT1 act: STAT1 signaling activation | activation (% of control), % at 5.5 µM | AID 932 | 2.6% of 200,000 active | NIH 3T3 STAT1-luciferase reporter, IFN-gamma, luminescence; 100% = IFN-gamma alone, no compound;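 active = activation above the screen-wide mean activation plus 3 SD, cut at about 130% in these data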;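 also: raw ratio to IFN-gamma control signal so 100% means no change and 0% no light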
APP 5'UTR act: APP 5'UTR luciferase reporter activation; 1% of 190,000 active; activation, % at 2 µM; SH-SY5Y APP 5'UTR luciferase reporter, luminescence; zero percent = DMSO vehicle wells; AID 1276;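 active = activation above a set limit, based on mean plus 3 SD of controls, cut at about 140% in these data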
* marks the source's active call; other numbers are inactive results; . = no result given. Hits are enriched below; roughly 4.9% of the tested compounds scored in any of these assays.

SMILES	STAT3 blocker	NF-kB neuron act	STAT1 inh	STAT3 activator	STAT1 act	APP 5'UTR act
COc1ccc(-n2c(C)cc(C(=O)CN3C(=O)c4ccccc4C3=O)c2C)cc1	-10	1.1	-37	107	134*	-5
CC(C)c1ccc(/C=N/Nc2ccc(C(=O)O)cc2)cc1	84*	1.1	65*	29	43	15
COc1ccc(C(=O)Nc2cc(OC)cc(OC)c2)cc1	24	2.5	-34	81	132*	125
O=C(O)c1ccc(Nc2nc3c(s2)CCCC3)cc1	80*	3.5*	69*	32	36	65
O=c1c2ccccc2cnn1-c1ccc2ccccc2c1	20	3.4*	-34	83	131*	168*
COc1ccc(COCC(O)CN2CCc3ccccc3C2)cc1OC (centres undefined)	12	0.96	6	96	94	5
Fc1ccc2nc(N3CCOCC3)sc2c1	5	1.7	-45	100	138*	27
Cc1ccccc1N=C1Nc2ccccc2CS1	33	4.6*	-28	80	126	105
Cc1cc(C2=NNC(=NC3CC3)SC2)c(C)n1-c1ccccc1F	102*	0.18	89*	14	21	-70
C/C(=N\Nc1nc2ccccc2s1)c1ccc(Br)s1	-22	1.3	3	126	95	17
COC(=O)c1ccc(-c2ccc(/C=N/N3C(=O)C4C5C=CC(CC5)C4C3=O)o2)cc1 (centres undefined)	-6	1.5	-37	108	132*	58
Cc1cccc(NC(=O)Nc2cccc(F)c2)n1	6	2.5	-27	100	125	20
Cc1ccc(O)c(NC(=O)c2cc([N+](=O)[O-])ccc2Cl)c1	-22	1.1	-3	126	101	14
COc1ccc(CCNC(=O)COC(=O)c2cc(OC)c(OC)cc2OC)cc1OC	4	1.1	1	101	101	-13
Clc1ccc(-n2cc(COCc3ccccc3)nn2)cc1	43	4.1*	4	68	97	170*
CCn1c(/C=C/c2ccccc2)nc2ccccc21	21	7*	-37	86	133*	205*
O=Cc1ccc(-c2nc3ccccc3s2)o1	23	2.8	-31	82	130*	143*
CC[C@@H](C)C(NC(=O)OC(C)(C)C)c1cn([C@@H](Cc2ccc(O)cc2)C(=O)N2CCN(C(=O)OC(C)(C)C)CC2)nn1 (some centres undefined)	.	0.85	3	.	99	-7
CC(C)COc1ccc(C(=O)Nc2ccccc2[N+](=O)[O-])cc1	6	2.8	-37	96	133*	83
O=C1c2cccc3c(N4CCCCC4)ccc(c23)C(=O)N1c1cccc(O)c1	2	2	-32	100	130*	25
Cn1c(Sc2nc3ccccc3n2C)nc2ccccc21	-15	1.1	9	115	92	16
Cc1onc(-c2ccccc2Cl)c1C(=O)Nc1nc2c(s1)CCCC2	-5	0.73	-30	109	127	43
Cc1[nH]n(-c2ccccc2)c(=O)c1C(c1ccc(O)c([N+](=O)[O-])c1)c1c(C)[nH]n(-c2ccccc2)c1=O	-8	.	-12	112	111	7
Cn1cc(CNCc2ccc(OC(F)(F)F)cc2)c(-c2ccc3c(c2)OCCO3)n1	56*	0.57	33	54	69	11
CCSc1ccc(-c2cccc([N+](=O)[O-])c2)nn1	-5	1.1	-45	108	137*	28
SMILES	STAT3 blocker	NF-kB neuron act	STAT1 inh	STAT3 activator	STAT1 act	APP 5'UTR act
CCN(CC)c1ccc(/C=C2\C(=O)c3ccc(C(=O)O)cc3C2=O)cc1	-8	1.1	-9	105	108	9
COc1cccc2cc(C(=O)c3ccc([N+](=O)[O-])cc3)oc12	16	2	-41	90	135*	50
Cc1nnc(SCC(=O)Nc2cc(-c3cc(C)c(C)cc3C)nn2-c2ccccc2)s1	-5	0.89	9	102	92	-6
CCCC(=O)NC(c1ccccc1OC)c1ccc2cccnc2c1O (centres undefined)	14	4.7*	6	90	93	-75
O=C(c1ccc(Cl)s1)N1CCc2ccccc21	-13	3.3	-56	112	144*	121
CC(=O)Oc1ccc(N2C(=O)C3C4C=CC(CC4)C3C2=O)cc1[N+](=O)[O-] (centres undefined)	-11	1	4	110	94	-4
Cc1ccc(Cn2c(=N)n(CC(=O)c3ccccc3)c3ccccc32)cc1	11	1.1	14	93	85	-5
c1ccc(-n2cnc3cc(NCc4ccco4)ccc32)cc1	-7	1.5	-53	108	147*	86
